Results from different studies.
blaNDM-1: Metallo-beta-lactamase type 2 (blaNDM-1, Klebsiella pneumoniae, UniProt C7C422)
HLA class I histocompatibility antigen, B alpha chain: HLA class I histocompatibility antigen, B alpha chain (Homo sapiens, UniProt P01889)
HTR2C: 5-hydroxytryptamine receptor 2C (HTR2C, Homo sapiens, UniProt P28335)
dxs: 1-deoxy-D-xylulose-5-phosphate synthase (dxs, Deinococcus radiodurans, UniProt Q9RUB5)
FAAH: Fatty-acid amide hydrolase 1 (FAAH, Homo sapiens, UniProt O00519)
HTR2B: 5-hydroxytryptamine receptor 2B (HTR2B, Homo sapiens, UniProt P41595)

The IC50 of `Cc1c2ccncc2c(C)c2c1[nH]c1ccccc12` is reported as greater than 30000 nM (blaNDM-1; enzyme activity; inhibitor).
With `NC(=O)c1cccc(-c2cccc(OC(=O)NC3CCCCC3)c2)c1` the IC50 was greater than 10000 nM (Monoglyceride lipase (MGLL, Homo sapiens, UniProt Q99685); enzyme activity; inhibitor; absorbance).
The IC50 of `CC[C@H](C)[C@H](NC(=O)[C@H](CCCNC(=N)N)NC(=O)[C@H](CC(C)C)NC(=O)[C@@H](N)Cc1ccccc1)C(=O)N[C@@H](CCCNC(=N)N)C(=O)N1CCC[C@H]1C(=O)N[C@@H](CCCCN)C(=O)O` is reported as 140 nM (B2 bradykinin receptor (BDKRB2, Homo sapiens, UniProt P30411); ligand displacement; radioligand).
For `CSCC[C@H](NC(=O)[C@H](Cc1c[nH]c2ccccc12)NC(=O)CNC(=O)[C@H](Cc1ccc(O)cc1)NC(=O)[C@H](C)NC(=O)[C@@H](CCC(=O)O)NC(=O)CN1CCN(CC(=O)O)CCN(CC(=O)O)CCN(CC(=O)O)CC1)C(=O)N[C@@H](CC(=O)O)C(=O)N(C)[C@@H](Cc1ccccc1)C(N)=O`, the IC50 was 40.4 nM (Gastrin/cholecystokinin type B receptor (CCKBR, Homo sapiens, UniProt P32239); ligand displacement; radioligand).
With `CSCC[C@H](NC(=O)[C@@H](NC(=O)[C@@H](NC(=O)[C@H](CC(C)C)NC(=O)[C@H](CC(N)=O)NC(=O)[C@H](CC(N)=O)NC(=O)[C@@H](NC(=O)[C@H](C)NC(=O)[C@@H](N)CC(C)C)[C@@H](C)O)C(C)C)C(C)C)C(=O)O` the IC50 was 55 nM (HLA class I histocompatibility antigen, B alpha chain; ligand displacement; radioligand).
With `COc1cc(CC(C)N)c(OC)cc1I` (racemic) the IC50 was 0.46 nM (HTR2C; ligand displacement; radioligand).
For `OCC(S)CS` (stereo not shown), the IC50 was 4210 nM (blaNDM-1; enzyme activity; inhibitor; fluorescence).
The IC50 of `O=C(Cc1ccccc1)N[C@H](C(=O)O)[C@@H]1N=C(C(=O)O)C(CSC(C(=O)O)c2ccccc2)CS1` (stereo partly shown) is reported as greater than 100000 nM (blaNDM-1; enzyme activity; inhibitor; absorbance).
For `CCCCCNC(=N)N/N=C/c1c[nH]c2ccc(OC)cc12`, the IC50 was 197 nM (HTR2C; ligand displacement; radioligand).
For `CSCC[C@H](NC(=O)[C@H](C)NC(=O)[C@H](CC(C)C)NC(=O)[C@H](C)NC(=O)[C@H](Cc1c[nH]c2ccccc12)NC(=O)[C@H](C)NC(=O)[C@@H](NC(=O)[C@@H]1CCCN1C(=O)[C@H](CO)NC(=O)[C@H](CO)NC(=O)[C@@H](N)CO)C(C)C)C(=O)N[C@@H](CCCNC(=N)N)C(=O)O`, the IC50 was 9500 nM (dxs; enzyme activity; inhibitor; absorbance).
For `CC[C@H](C)[C@H](NC(=O)[C@H](CCCNC(=N)N)NC(=O)[C@@H]1CCCN1C(=O)[C@H](C)N)C(=O)N[C@H](C(=O)N[C@@H](Cc1ccccc1)C(=O)NCC(=O)NCC(=O)N1CCC[C@H]1C(=O)O)[C@@H](C)O`, the IC50 was 59 nM (HLA class I histocompatibility antigen, B alpha chain; ligand displacement; radioligand).
The IC50 of `CN1CCN(CC/C=C2/c3ccccc3Sc3ccc(S(=O)(=O)N(C)C)cc32)CC1` is reported as 2800 nM (HTR2C; ligand displacement; radioligand).
`COc1nn([C@@H](C)c2ccc(CC(C)C)cc2)c(=O)o1` gave an IC50 of 11 nM (FAAH; enzyme activity; inhibitor; cell membranes).
`c1ccc(CN(CCN(Cc2ccccn2)Cc2ccccn2)Cc2ccccn2)nc1` has an IC50 of 644 nM (blaNDM-1; enzyme activity; inhibitor; fluorescence).
For `COCCn1c2nc(=O)n(-c3ccccc3)c(=O)c-2nc2ccccc21`, the IC50 was 35500 nM (mRNA cap guanine-N(7) methyltransferase (RNMT, Homo sapiens, UniProt O43148); enzyme activity; inhibitor).
With `C[C@H](N)[C@H](O)c1cccc(O)c1` the IC50 was 7380 nM (HTR2B; ligand displacement; radioligand).
`COc1cc(CC(C)N)c(OC)cc1I` (racemic) has an IC50 of 3.1 nM (HTR2B; ligand displacement; radioligand).
`O=C(O)c1ccccn1` has an IC50 of 84000 nM (blaNDM-1; enzyme activity; inhibitor; fluorescence).
`CC[C@H](C)[C@H](NC(=O)[C@@H]1CCCN1C(=O)[C@@H](NC(=O)[C@H](CC(C)C)NC(=O)[C@H](CCC(N)=O)NC(=O)[C@H](Cc1ccccc1)NC(=O)[C@H](C)NC(=O)[C@@H](N)CCCCN)[C@@H](C)O)C(=O)N[C@@H](C)C(=O)N[C@H](C(=O)O)C(C)C` gave an IC50 of 8600 nM (HLA class I histocompatibility antigen, B alpha chain; ligand displacement; radioligand).
`CSCC[C@H](NC(=O)[C@H](CCC(N)=O)NC(=O)[C@H](C)NC(=O)[C@H](CO)NC(=O)[C@@H](N)CO)C(=O)N[C@@H](CC(N)=O)C(=O)N[C@@H](CC(C)C)C(=O)N[C@@H](CC(N)=O)C(=O)N[C@H](C(=O)N[C@@H](Cc1ccccc1)C(=O)N[C@@H](CC(C)C)C(=O)N[C@@H](CC(N)=O)C(=O)O)[C@@H](C)O` has an IC50 of 49000 nM (dxs; enzyme activity; inhibitor; absorbance; pH 7.6; with preincubation).
With `CC(C)[C@H](NC(=O)[C@@H](NC(=O)[C@H](CCC(=O)O)NC(=O)[C@@H](NC(=O)[C@H](Cc1ccccc1)NC(=O)[C@H](C)NC(=O)[C@H](CO)NC(=O)[C@@H](NC(=O)[C@@H](N)CO)[C@@H](C)O)C(C)C)[C@@H](C)O)C(=O)O` the IC50 was 8860 nM (HLA class I histocompatibility antigen, B alpha chain; ligand displacement; radioligand).
`CN(Cc1ccccc1)C(=O)Oc1nsnc1N1CCCCC1` gave an IC50 of 63.1 nM (FAAH; enzyme activity; inhibitor; cell membranes).
